Assay results reported in ChEMBL document CHEMBL1649438, “Activities of ceftobiprole and other cephalosporins against extracellular and intracellular (THP-1 macrophages and keratinocytes) forms of methicillin-susceptible and methicillin-resistant Staphylococcus aureus” (Antimicrob Agents Chemother, 2009).
Converted amounts (≈) assume the structure as drawn.

What was measured:
[1] = tested on: Staphylococcus aureus; assay: Ratio of MIC for beta-lactamase-negative methicillin-susceptible Staphylococcus aureus ATCC 25923 by microdilution method at pH 7.4 to ratio of MIC for beta-lactamase-negative methicillin-susceptible Staphylococcus aureus ATCC 25923 by microdilution method at pH 5.5; type: functional
In short: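 MICs were measured by broth microdilution, with the broth adjusted to pH 7.4 or pH 5.5 before inoculation. pH was confirmed at the end of the assay to within ±0.1 unit. The value is the fold decrease in MIC between pH 7.4 and pH 5.5.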

[2] = tested on: Staphylococcus aureus; assay: Bacteriostatic activity against methicillin-susceptible Staphylococcus aureus ATCC 25923 infected in human keratinocytes assessed as change in bacterial count after 24 hrs; type: functional
In short: (§1)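 Primary human skin keratinocytes were grown in defined keratinocyte serum-free medium and infected with S. aureus to 1.5 × 10^6 to 3.0 × 10^6 CFU/mg cell protein. Cells were exposed 24 h to increasing extracellular concentrations. Response was the log10 CFU change from the postphagocytosis inoculum, fitted by a Hill equation with slope 1. Cs is the concentration giving CFU equal to the original inoculum, found by graphical interpolation.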

[3] = tested on: Staphylococcus aureus; assay: Bacteriostatic activity against methicillin-resistant Staphylococcus aureus ATCC 33591 infected in human keratinocytes assessed as change in bacterial count after 24 hrs; type: functional
In short: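 Primary human skin keratinocytes were grown in defined keratinocyte serum-free medium, infected, then incubated 24 h with increasing extracellular drug concentrations. Response was the change in log10 CFU/mg cell protein versus the post-phagocytosis inoculum, fitted to a Hill equation with slope factor 1. Static concentration (mg/liter, total drug) was taken by graphical interpolation where CFU equalled the original inoculum.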

[4] = tested on: Staphylococcus aureus; assay: Ratio of MIC for hospital-acquired methicillin-resistant Staphylococcus aureus ATCC 33591 by microdilution method at pH 7.4 to ratio of MIC for hospital-acquired methicillin-resistant Staphylococcus aureus ATCC 33591 by microdilution method at pH 5.5; type: functional
In short: (§2)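 MICs were determined by broth microdilution at pH 7.4 and pH 5.5. Broth was adjusted before inoculation, and pH was confirmed maintained (±0.1 unit) at the end.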

[5] = tested on: Staphylococcus aureus; assay: Antimicrobial activity against methicillin-susceptible Staphylococcus aureus ATCC 25923 infected in human keratinocytes assessed as change in bacterial count after 24 hrs; type: functional, organism-based; settings: ATCC 25923, 24 h; in short: as §1
[6] = tested on: Staphylococcus aureus; assay: Antimicrobial activity against methicillin-susceptible Staphylococcus aureus ATCC 25923 infected in human keratinocytes assessed as bacterial count per mg of cell protein at high extracellular compound concentration after 24 hrs; type: functional; in short: as §1
[7] = tested on: Staphylococcus aureus; assay: Antimicrobial activity against methicillin-resistant Staphylococcus aureus ATCC 33591 infected in human keratinocytes assessed as bacterial count per mg of cell protein at low extracellular compound concentration after 24 hrs; type: functional
In short: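 Primary human skin keratinocytes were grown in defined keratinocyte serum-free medium, infected with a postphagocytosis inoculum of 1.5 × 10⁶ to 3.0 × 10⁶ CFU/mg cell protein, then exposed 24 h to increasing extracellular antibiotic concentrations. Change in log10 CFU/mg protein from the inoculum was fitted to a Hill equation with slope 1. E0 and Emax were extrapolated to infinitely low and high concentrations, in total drug mg/liter.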

[8] = tested on: Staphylococcus aureus; assay: Antimicrobial activity against methicillin-susceptible Staphylococcus aureus ATCC 25923 infected in human keratinocytes assessed as bacterial count per mg of cell protein at low extracellular compound concentration after 24 hrs; type: functional; in short: as §1
[9] = tested on: Staphylococcus aureus; assay: Ratio of MIC for hospital-acquired methicillin-resistant Staphylococcus aureus ATCC 33591 by microdilution method at pH 5.5 to MIC for beta-lactamase-negative methicillin-susceptible Staphylococcus aureus ATCC 25923 by microdilution method at pH 5.5; type: functional; in short: as §2
[10] = tested on: Staphylococcus aureus; assay: Antimicrobial activity against hospital-acquired methicillin-resistant Staphylococcus aureus N4112910 obtained from nasal swap of patient by microdilution method at pH 5.5
[11] = tested on: Staphylococcus aureus; assay: microbe, parasite or virus in culture; settings: ATCC 11632
[12] = tested on: Staphylococcus aureus; assay: microbe, parasite or virus in culture; settings: ATCC 25923
[13] = tested on: Staphylococcus aureus; assay: Antimicrobial activity against hospital-acquired vancomycin-intermediate Staphylococcus aureus NRS126 obtained from bloodstream infection of patient by microdilution method at pH 5.5

SMILES: CO[C@@]1(NC(=O)Cc2cccs2)C(=O)N2C(C(=O)O)=C(COC(N)=O)CS[C@@H]21 [CEFOXITIN]
- fold change (FC) [1]: 4
- Activity [2]: 1.84 mg/L
- Activity [3]: >200 mg/L
- fold change (FC) [4]: 512
- EC50 [5]: 0.55 µg/mL (≈ 1.29 µM)
- log10cfu [6]: -0.91
- log10cfu [7]: 2.36
- log10cfu [8]: 3.06

SMILES: CO/N=C(\C(=O)N[C@@H]1C(=O)N2C(C(=O)O)=C(CSc3nc(=O)c(O)nn3C)CS[C@H]12)c1csc(N)n1 [CEFTRIAXONE]
- fold change (FC) [1]: 16
- Activity [2]: 14.8 mg/L
- fold change (FC) [9]: 4
- Activity [3]: >200 mg/L
- fold change (FC) [4]: 512
- EC50 [5]: 1.83 µg/mL (≈ 3.3 µM)
- log10cfu [6]: -0.3
- log10cfu [7]: 2.09
- log10cfu [8]: 2.44

SMILES: CO/N=C(\C(=O)N[C@@H]1C(=O)N2C(C(=O)O)=C(COC(N)=O)CS[C@H]12)c1ccco1 [CEFUROXIME]
- fold change (FC) [1]: 16
- Activity [2]: 0.26 mg/L
- fold change (FC) [9]: 4
- Activity [3]: 200 mg/L
- fold change (FC) [4]: 128
- EC50 [5]: 0.27 µg/mL (≈ 0.636 µM)
- log10cfu [6]: -0.42
- log10cfu [7]: 2.75
- log10cfu [8]: 3.23

SMILES: CC1=C(C(=O)O)N2C(=O)[C@@H](NC(=O)[C@H](N)c3ccccc3)[C@H]2SC1 [CEPHALEXIN ANHYDROUS]
- fold change (FC) [1]: 2
- Activity [2]: 200 mg/L
- fold change (FC) [9]: 16
- fold change (FC) [4]: 16
- EC50 [5]: 0.27 µg/mL (≈ 0.777 µM)
- log10cfu [6]: 0.035
- log10cfu [7]: 2.42
- log10cfu [8]: 3.09

SMILES: CN[C@H](CC(C)C)C(=O)N[C@H]1C(=O)N[C@@H](CC(N)=O)C(=O)N[C@H]2C(=O)N[C@H]3C(=O)N[C@H](C(=O)N[C@H](C(=O)O)c4cc(O)cc(O)c4-c4cc3ccc4O)[C@H](O)c3ccc(c(Cl)c3)Oc3cc2cc(c3O[C@@H]2O[C@H](CO)[C@@H](O)[C@H](O)[C@H]2O[C@H]2C[C@](C)(N)[C@H](O)[C@H](C)O2)Oc2ccc(cc2Cl)[C@H]1O [VANCOMYCIN]
- MIC [10]: 0.25 µg/mL (≈ 0.173 µM)
- MIC [11]: 0.25 µg/mL (≈ 0.173 µM)
- MIC [12]: 0.25 µg/mL (≈ 0.173 µM)
- MIC [13]: 0.25 µg/mL (≈ 0.173 µM)
